One data set has as its target Cannabinoid receptor 2 (Homo sapiens, UniProt P34972). Description: Displacement of [3H]CP55940 from human CB2 receptor expressed in HEK293 cell membranes. An outline of the steps:
(§1)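 Competition binding against [3H]CP55940 in membranes from HEK cells overexpressing human CB1 or CB2. Ki values are derived from displacement, and the same membrane format is used for both receptors. Values are averages of three to six independent measurements.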
In general terms: In a radioligand displacement assay an active substance lowers the binding of a labelled ligand.

A further data set has as its target Cannabinoid receptor 1 (Homo sapiens, UniProt P21554). Kind of data set: Displacement of [3H]CP55940 from human CB1 receptor expressed in HEK293 cell membranes. The gist of the method: as §1
A short description of data set [1]: Cmax in C57BL6 mouse plasma at 0.3 mg/kg, po measured at 1 hr post dose by LC-MS/MS analysis. The class given is ADME, organism-based. Details: dose 0.3 mg/kg, route oral. The gist of the method: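 Female C57BL6 mice, 8 weeks old, received a single oral dose of 0.3 mg/kg in 1% NMP/0.3% Tween 80 in 0.5% Na-CMC. […] Maximum observed concentrations are reported; plasma clearance and half-life come from PK analysis.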

The nature of data set [2]: Half life in Sprague-Dawley rat plasma at 1 mg/kg, po by LC-MS/MS analysis. The class given is ADME, organism-based.
The species named for a further data set is Homo sapiens. Kind of data set: Selectivity ratio of Ki for displacement of [3H]CP55940 from human CB2 receptor expressed in HEK293 cell membranes to Ki for displacement of [3H]CP55940 from human CB1 receptor expressed in HEK293 cell membranes. An outline of the steps: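 Competitive displacement of [3H]CP55940 from membranes of HEK cells overexpressing human CB1 or human CB2. A Ki was determined at each receptor, and selectivity was expressed as Ki(CB2)/Ki(CB1). Ki values are means of three to six independent measurements.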

pKi: −log10 of the molar value.

Cannabinoid receptor 1, sequence (P21554 whole entry): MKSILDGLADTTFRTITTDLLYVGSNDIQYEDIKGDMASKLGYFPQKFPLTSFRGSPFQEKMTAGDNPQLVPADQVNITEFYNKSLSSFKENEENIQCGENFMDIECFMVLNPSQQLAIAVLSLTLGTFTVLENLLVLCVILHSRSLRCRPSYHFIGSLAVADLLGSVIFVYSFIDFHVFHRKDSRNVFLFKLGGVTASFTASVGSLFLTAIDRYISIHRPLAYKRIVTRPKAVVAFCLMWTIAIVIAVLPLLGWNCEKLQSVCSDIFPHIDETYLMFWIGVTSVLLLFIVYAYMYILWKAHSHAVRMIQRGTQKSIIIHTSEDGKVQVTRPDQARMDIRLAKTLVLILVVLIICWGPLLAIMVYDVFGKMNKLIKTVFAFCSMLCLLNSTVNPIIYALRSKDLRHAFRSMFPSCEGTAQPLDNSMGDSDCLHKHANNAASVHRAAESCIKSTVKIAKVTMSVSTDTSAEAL
Cannabinoid receptor 2, sequence (P34972 whole entry): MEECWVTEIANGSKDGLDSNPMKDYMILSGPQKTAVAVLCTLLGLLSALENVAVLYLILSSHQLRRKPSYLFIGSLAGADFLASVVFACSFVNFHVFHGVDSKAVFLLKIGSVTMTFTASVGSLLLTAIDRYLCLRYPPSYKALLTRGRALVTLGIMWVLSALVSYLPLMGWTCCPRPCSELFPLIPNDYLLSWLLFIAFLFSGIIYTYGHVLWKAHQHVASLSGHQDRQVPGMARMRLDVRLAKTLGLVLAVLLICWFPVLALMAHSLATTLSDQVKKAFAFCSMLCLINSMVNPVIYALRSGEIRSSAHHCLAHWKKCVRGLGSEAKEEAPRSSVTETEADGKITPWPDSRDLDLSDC

A word on the pKi: it is the negative decadic logarithm of the Ki, by convention in mol/L. Read a high pKi as a small Ki. For `CC1(NC(=O)NC2CCCCC2)CCN(c2ncnc3c2nc(-c2ccccc2Cl)n3-c2ccc(Cl)cc2)CC1`, the pKi at Cannabinoid receptor 2 was less than 5.00; at Cannabinoid receptor 1 it was 7.89.
For `O=C(NCC1CCCCC1)NC1CCN(c2ncnc3c2nc(-c2ccccc2Cl)n3-c2ccc(C(F)(F)F)nc2)CC1`, at Cannabinoid receptor 1, the pKi was 6.14.
On to `CC1(NC(=O)Nc2ccc(OC(F)F)nc2)CCN(c2ncnc3c2nc(-c2ccccc2Cl)n3-c2ccc(Cl)cc2)CC1`, for which the pKi at Cannabinoid receptor 2 is less than 5.00; at Cannabinoid receptor 1, 7.09.
On the same counts, the results for `CC1(NC(=O)NC2CCN(c3ncnc4c3nc(-c3ccccc3Cl)n4-c3ccc(Cl)cc3)CC2)CCC(F)(F)CC1` are 5.12 and 8.30.
As a reminder, the Cmax is the highest concentration seen after dosing. As a reminder, the half-life is the time needed for the level to fall by half in the phase considered. As for `O=C(Nc1ccc(F)cc1F)NC1CCN(c2ncnc3c2nc(-c2ccccc2Cl)n3-c2ccc(Cl)cc2)CC1`, in data set [1], the peak level (Cmax) was 1230 ng/mL. For the same compound, the half-life in data set [2] was 12 h.
For `O=C(NC1CCN(c2ncnc3c2nc(-c2ccccc2Cl)n3-c2ccc(Cl)cc2)CC1)NC1(C(F)(F)F)CCCC1`, the pKi on Cannabinoid receptor 2 was less than 5.00; on Cannabinoid receptor 1, 8.20.
For the compound `O=C(NC1CCN(c2ncnc3c2nc(-c2ccccc2Cl)n3-c2ccc(Cl)cc2)CC1)N1CCCCC1`, in the data set listed under Homo sapiens, the Ratio Ki came to 330. Besides, the pKi on Cannabinoid receptor 2 was 6.40; at Cannabinoid receptor 1 it was 8.92.
In the case of `O=C(NCC1CCCCC1)NC1CCN(c2ncnc3c2nc(-c2ccccc2Cl)n3-c2ccc(Cl)cc2)CC1`, the figures for the negative logarithm of the Ki (pKi) at Cannabinoid receptor 2 and at Cannabinoid receptor 1 were 5.12 and 9.05, respectively.
At Cannabinoid receptor 2, `COCCN(C)C(=O)NC1CCN(c2ncnc3c2nc(-c2ccccc2Cl)n3-c2ccc(Cl)cc2)CC1` gave a pKi of 5.64.
Consider `CC1(NC(=O)Nc2ccc(F)cc2F)CCN(c2ncnc3c2nc(-c2ccccc2Cl)n3-c2ccc(Cl)cc2)CC1`, for which the results for the negative logarithm of the Ki (pKi) on Cannabinoid receptor 2 and at Cannabinoid receptor 1 were less than 5.00 and 8.22, respectively.
On the same counts, the results for `O=C(NCC1CCC(F)(F)CC1)NC1CCN(c2ncnc3c2nc(-c2ccccc2Cl)n3-c2ccc(Cl)cc2)CC1` are less than 5.00 and 7.59.
For `CCCN(C)C(=O)NC1CCN(c2ncnc3c2nc(-c2ccccc2Cl)n3-c2ccc(Cl)cc2)CC1`, the pKi on Cannabinoid receptor 2 was 6.20.
For `CC1(NC(=O)NC2CCC(F)(F)CC2)CCN(c2ncnc3c2nc(-c2ccccc2Cl)n3-c2ccc(Cl)cc2)CC1`, the pKi at Cannabinoid receptor 2 was less than 5.00; on Cannabinoid receptor 1 it was 7.77.
As for `CC1(NC(=O)Nc2ccccc2F)CCN(c2ncnc3c2nc(-c2ccccc2Cl)n3-c2ccc(Cl)cc2)CC1`, the pKi is less than 5.00 at Cannabinoid receptor 2 and 8.40 at Cannabinoid receptor 1.
`O=C(NCC1CCCC1)NC1CCN(c2ncnc3c2nc(-c2ccccc2Cl)n3-c2ccc(Cl)cc2)CC1`: the pKi on Cannabinoid receptor 2 was 5.49.
Consider `CC1(NS(=O)(=O)NC2CCCCC2)CCN(c2ncnc3c2nc(-c2ccccc2Cl)n3-c2ccc(Cl)cc2)CC1`, for which the Ratio Ki in the data set filed under Homo sapiens was 82. Moreover, the pKi on Cannabinoid receptor 2 is 6.13; at Cannabinoid receptor 1, 8.05.
Regarding `O=C(NC1CCCC1)NC1CCN(c2ncnc3c2nc(-c2ccccc2Cl)n3-c2ccc(Cl)cc2)CC1`, the pKi on Cannabinoid receptor 2 is less than 5.00.
Take `CCCN(CC(F)(F)F)C(=O)NC1CCN(c2ncnc3c2nc(-c2ccccc2Cl)n3-c2ccc(Cl)cc2)CC1`: the Ratio Ki in the data set listed under Homo sapiens came out at 2500. For the same compound, the pKi at Cannabinoid receptor 2 was 5.55; at Cannabinoid receptor 1, 8.96.
Regarding `O=C(NC1CCCCC1)NC1CCN(c2ncnc3c2nc(-c2ccccc2Cl)n3-c2ccc(Cl)cc2)CC1`, the values for the negative logarithm of the Ki (pKi) at Cannabinoid receptor 2 and at Cannabinoid receptor 1 were 5.34 and 8.85, respectively.
As for `CC1(NC(=O)NCc2ccccc2F)CCN(c2ncnc3c2nc(-c2ccccc2Cl)n3-c2ccc(Cl)cc2)CC1`, the Ratio Ki in the data set filed under Homo sapiens came out at 73. For the same compound, the negative-log Ki (pKi) on Cannabinoid receptor 2 was 5.96; on Cannabinoid receptor 1 it was 7.82.
`O=C(NCc1ccccc1F)NC1CCN(c2ncnc3c2nc(-c2ccccc2Cl)n3-c2ccc(Cl)cc2)CC1` gave a pKi at Cannabinoid receptor 2 of 6.66.
Compound `CC(C)CN(C)C(=O)NC1CCN(c2ncnc3c2nc(-c2ccccc2Cl)n3-c2ccc(Cl)cc2)CC1` showed a pKi at Cannabinoid receptor 2 of 6.22.

Values taken from ChEMBL document CHEMBL4364254 (J Med Chem, 2019).
